Measurements: ChEMBL document CHEMBL4680287, “Ibrexafungerp: An orally active β-1,3-glucan synthesis inhibitor” (Bioorg Med Chem Lett, 2021)
≈ marks a conversion by molar mass, not a printed value.

Columns and labels:
Candida albicans [1] = experiment: Antifungal activity against Candida albicans MY1055 assessed as fungal growth inhibition measured after 24 hrs in presence of 50% mouse serum by liquid microdilution method; type: functional
Outline: (§1)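 Broth microdilution per CLSI protocols in RPMI medium. Read-out is the MIC, the lowest concentration completely inhibiting fungal growth. Run without serum and with added serum.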

Candida albicans [2] = experiment: Antifungal activity against Candida albicans MY1055 assessed as fungal growth inhibition measured after 24 hrs by liquid microdilution method; type: functional; outline: as §1
[3] = Inhibition of beta-1,3-glucan synthase in Candida albicans MY1055 microsomal membrane assessed as inhibition of TCA-insoluble material formation using UDP-[3H]-glucose as substrate incubated for 2 hrs in presence of GTP by radioactivity-based assay; type: microsomes, Microsome
Outline: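 GS IC50 measured using Candida albicans MY1055 microsomal membrane fragments as the enzyme source.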

Aspergillus fumigatus = experiment: Antifungal activity against Aspergillus fumigatus MF5668 assessed inhibition of fungal growth by measuring morphological changes measured after 24 hrs by microscopy; type: functional; conditions: read-out: MEC
Outline: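 Microdilution per CLSI protocols in RPMI medium. Read-out is the minimum effective concentration (MEC). Run without serum and with 50% human serum.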

Row | SMILES | MIC (Candida albicans [1]) [µg/mL] | MIC (Candida albicans [2]) [µg/mL] | IC50 [3] [µg/mL] | minimal effective concentration (Aspergillus fumigatus) [µg/mL]
1 | COc1cccc(-c2ncnn2[C@@H]2C[C@@]34COC[C@](C)([C@@H]3CC[C@H]3C4=CC[C@@]4(C)[C@H](C(=O)O)[C@@](C)([C@H](C)C(C)C)CC[C@]34C)[C@H]2OC[C@](C)(N)C(C)C)c1 | 32 | 0.25 (≈ 0.336 µM) | 0.011 | < 0.03
2 | CC(C)[C@@H](C)[C@@]1(C)CC[C@]2(C)[C@H]3CC[C@@H]4[C@@]5(COC[C@@]4(C)[C@@H](OC[C@](C)(N)C(C)C)[C@H](n4ncnc4-c4cnccn4)C5)C3=CC[C@@]2(C)[C@@H]1C(=O)O | 4 | 0.5 (≈ 0.697 µM) | 0.004 | < 0.03
3 | CC(C)[C@@H](C)[C@@]1(C)CC[C@]2(C)[C@H]3CC[C@@H]4[C@@]5(COC[C@@]4(C)[C@@H](OC[C@](C)(N)C(C)C)[C@H](n4ncnc4C4CC4)C5)C3=CC[C@@]2(C)[C@@H]1C(=O)O | 16 | 0.125 (≈ 0.184 µM) | 0.006 | 0.008
4 | CC(C)[C@@H](C)[C@@]1(C)CC[C@]2(C)[C@H]3CC[C@@H]4[C@@]5(COC[C@@]4(C)[C@@H](OC[C@](C)(N)C(C)C)[C@H](n4ncnc4-c4ccc(F)cc4)C5)C3=CC[C@@]2(C)[C@@H]1C(=O)O | 8 | 0.25 (≈ 0.341 µM) | 0.011 | < 0.03
5 | COc1cc(-c2ncnn2[C@@H]2C[C@@]34COC[C@](C)([C@@H]3CC[C@H]3C4=CC[C@@]4(C)[C@H](C(=O)O)[C@@](C)([C@H](C)C(C)C)CC[C@]34C)[C@H]2OC[C@](C)(N)C(C)C)ccn1 | 4 | 0.25 (≈ 0.335 µM) | 0.008 | < 0.03
6 | CN[C@@](C)(CO[C@H]1[C@H](n2ncnc2-c2ccccn2)C[C@@]23COC[C@]1(C)[C@@H]2CC[C@H]1C3=CC[C@@]2(C)[C@H](C(=O)O)[C@@](C)([C@H](C)C(C)C)CC[C@]12C)C(C)C | 16 | 0.25 (≈ 0.342 µM) | 0.003 | < 0.03
7 | CC(C)[C@@H](C)[C@@]1(C)CC[C@]2(C)[C@H]3CC[C@@H]4[C@@]5(COC[C@@]4(C)[C@@H](OC[C@](C)(N)C(C)C)[C@H](n4cncn4)C5)C3=CC[C@@]2(C)[C@@H]1C(=O)O | 4 | 0.25 (≈ 0.391 µM) | 0.007 | < 0.03
8 | Cc1ncnn1[C@@H]1C[C@@]23COC[C@](C)([C@@H]2CC[C@H]2C3=CC[C@@]3(C)[C@H](C(=O)O)[C@@](C)([C@H](C)C(C)C)CC[C@]23C)[C@H]1OC[C@](C)(N)C(C)C | 4 | 0.25 (≈ 0.383 µM) | 0.005 | 0.03
9 | CCc1ncnn1[C@@H]1C[C@@]23COC[C@](C)([C@@H]2CC[C@H]2C3=CC[C@@]3(C)[C@H](C(=O)O)[C@@](C)([C@H](C)C(C)C)CC[C@]23C)[C@H]1OC[C@](C)(N)C(C)C | 8 | 0.25 (≈ 0.375 µM) | 0.01 | < 0.03
10 | CC(C)[C@@H](C)[C@@]1(C)CC[C@]2(C)[C@H]3CC[C@@H]4[C@@]5(COC[C@@]4(C)[C@@H](OC[C@](C)(N)C(C)C)[C@H](n4ncnc4-c4cccnn4)C5)C3=CC[C@@]2(C)[C@@H]1C(=O)O | 2 | < 0.03 | 0.005 | < 0.03
11 | CC(C)[C@@H](C)[C@@]1(C)CC[C@]2(C)[C@H]3CC[C@@H]4[C@@]5(COC[C@@]4(C)[C@@H](OC[C@](C)(N)C(C)C)[C@H](n4ncnc4-c4ncccn4)C5)C3=CC[C@@]2(C)[C@@H]1C(=O)O | 8 | 0.25 (≈ 0.349 µM) | 0.004 | < 0.03
12 | CC(C)[C@@H](C)[C@@]1(C)CC[C@]2(C)[C@H]3CC[C@@H]4[C@@]5(COC[C@@]4(C)[C@@H](OC[C@](C)(N)C(C)C)[C@H](n4ncnc4-c4ccccc4F)C5)C3=CC[C@@]2(C)[C@@H]1C(=O)O | 8 | 0.5 (≈ 0.682 µM) | – | < 0.03
